Experimental data taken from ChEMBL document CHEMBL4330093, “Biphenyl Gal and GalNAc FmlH Lectin Antagonists of Uropathogenic E. coli (UPEC): Optimization through Iterative Rational Drug Design” (J Med Chem, 2019).
Values after ≈ are worked out from the molar mass of the structure shown. Blank lines part the entries; values can stand above or below the compound they belong to.

Key:
[1] = Half life in mouse liver microsomes; assay type: ADME, Microsome; settings: for t1/2: microsomes
[2] = Stability of the compound in simulated intestinal fluid assessed as compound remaining after 2 hrs; assay type: ADME; settings: for Stability: simulated gi fluid, 2 h
[3] = Drug metabolism in mouse urine assessed as phenol product metabolite formation; assay type: ADME, tissue-based
[4] = Stability of the compound in simulated gastric fluid assessed as compound remaining after 6 hrs; assay type: ADME; settings: for Stability: simulated gi fluid, 6 h
[5] = Stability in mouse plasma assessed as compound remaining after 2 hrs; assay type: ADME, cell-free; settings: for Stability: 2 h
[6] = Drug metabolism in mouse plasma assessed as phenol product metabolite formation; assay type: ADME, cell-free
[7] = Oral bioavailability in Sprague-Dawley rat at 10 mg/kg by LC/MS/MS analysis; assay type: ADME, organism-based; settings: in vivo
[8] = Plasma concentration in CD1 mouse at 20 mg/kg, ip after 4 hrs by LC/MS/MS analysis; assay type: ADME, organism-based
Outline: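 Single 20 mg/kg intraperitoneal injection in mice. Plasma drug concentrations were followed over time, including 4 h and 8 h points. Cmax was read from the profile, AUC was calculated, and half-life was derived.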

[9] = Time at which plasma concentration stays above in vitro Escherichia coli C600 C-terminal 6His-tagged biotinylated FmlH lectin domain inhibitory IC50 in CD1 mouse at 20 mg/kg, ip by LC/MS/MS analysis; assay type: ADME, organism-based; settings: in vivo
Outline: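 After a single 20 mg/kg IP dose in mice, plasma concentrations were compared with the ELISA IC50 converted to ng/mL. Persistence beyond the last measured point was inferred by extrapolating the plasma kinetics. For the ELISA IC50, biotinylated FmlH lectin domain (20 μg/mL) bound to sialidase-treated bovine submaxillary mucin, with streptavidin-HRP/TMB readout at 450 nm.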

[10] = Kinetic solubility of the compound at pH 7.4; assay type: physicochemical; settings: buffer
[11] = Half life in Sprague-Dawley rat at 10 mg/kg, po or 3 mg/kg, iv by LC/MS/MS analysis; assay type: ADME, organism-based; settings: in vivo
Outline: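 Sprague-Dawley rats got a single 10 mg/kg oral or 3 mg/kg IV dose. Compound was measured over time in plasma and in urine, and t1/2 and clearance were derived from the plasma profile.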

Structure (SMILES): CC(=O)N[C@H]1[C@H](Oc2cccc(F)c2-c2cccc(NS(C)(=O)=O)c2)O[C@H](CO)[C@H](O)[C@@H]1O
- t1/2 [1]: > 145 min
- Stability [2]: 94%
- Drug metabolism [3]: Metabolite_Detected
- Stability [4]: 92%
- Stability [5]: 89%
- Drug metabolism [6]: Metabolite_Detected

Structure (SMILES): CC(=O)N[C@H]1[C@H](Oc2cccc(C)c2-c2cccc(NS(=O)(=O)C3CC3)c2)O[C@H](CO)[C@H](O)[C@@H]1O
- t1/2 [1]: > 145 min
- F [7]: < 1%
- Stability [2]: 100%
- Drug metabolism [3]: Metabolite_Detected
- Stability [4]: 100%
- Stability [5]: 84%
- Drug metabolism [6]: Metabolite_Detected

Structure (SMILES): CC(=O)N[C@H]1[C@H](Oc2cccc(C)c2-c2cccc(NS(C)(=O)=O)c2)O[C@H](CO)[C@H](O)[C@@H]1O
- concentration at 4 h [8]: 79.5 ng/mL
- t1/2 [1]: > 145 min
- Stability [2]: 100%
- Time [9]: 6 h
- Drug metabolism [3]: Metabolite_Detected
- Stability [4]: 100%
- Stability [5]: 100%
- Drug metabolism [6]: Metabolite_Detected

- half-life ([1]; liver microsomes): > 145 min
- remaining at 2 h ([2]; simulated intestinal fluid, read-out: Stability): 89%
- Drug metabolism [3]: Metabolite_Detected
- remaining at 6 h ([4]; simulated gastric fluid, read-out: Stability): 91%
- solubility kinetic ([10]; read-out: Kinetic_solubility): 164 µM (≈ 87.7 µg/mL)
- remaining at 2 h ([5]; read-out: Stability): 89%
- Drug metabolism [6]: Metabolite_Detected
Structure (SMILES): Cc1cccc(O[C@@H]2O[C@H](CO)[C@H](O)[C@H](O)C2NC(=O)C(F)(F)F)c1-c1cccc(NS(C)(=O)=O)c1 (single isomer, unassigned)

Structure (SMILES): CC(=O)NC1[C@H](Oc2cccc(C(F)(F)F)c2-c2cccc(NS(C)(=O)=O)c2)O[C@H](CO)[C@H](O)[C@@H]1O (single isomer, unassigned)
- t1/2 [1]: > 145 min
- half-life [11]: 69.6 min
- F [7]: < 1%
- Stability [2]: 92%
- Drug metabolism [3]: Metabolite_Detected
- Stability [4]: 89%
- Kinetic_solubility [10]: 197 µM
- Stability [5]: 92%
- Drug metabolism [6]: Metabolite_Detected

Structure (SMILES): CC(=O)NC1[C@H](Oc2cccc(C#N)c2-c2cccc(NS(C)(=O)=O)c2)O[C@H](CO)[C@H](O)[C@@H]1O (single isomer, unassigned)
- t1/2 [1]: > 145 min
- Stability [2]: 100%
- Drug metabolism [3]: Metabolite_Detected
- Stability [4]: 87%
- Kinetic_solubility [10]: 196 µM
- Stability [5]: 89%
- Drug metabolism [6]: Metabolite_Detected
